In brackets after ≈: the same amount, converted by molar mass. Activity calls are given as the source filed them. No cut-off for these calls is given here.
Key:
[1] = Selectivity index, ratio of CC50 for African green monkey Vero cells to MIC for Antitubercular activity against Mycobacterium tuberculosis H37Rv; format: toxicity; settings: read-out: Selectivity Index
How it was run: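 Selectivity index calculated as Vero CC50 (MTT, 72 h) divided by the H37Rv MIC from the resazurin broth microdilution assay.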

[2] = tested on: Mycobacterium tuberculosis; assay: Antitubercular activity against Mycobacterium tuberculosis H37Rv assessed as bacterial growth inhibition after 7 days by broth microdilution assay; format: functional; settings: 168 h, dose 0.03-64 µg/ml, time 7 day
How it was run: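 Compounds were tested in broth microdilution from 64 downward, incubated 37 °C for 7 days, then resazurin (PrestoBlue) added. MIC is the lowest concentration preventing the blue-to-pink change, run in triplicate, reporting the value obtained at least twice of three.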

[3] = tested on: Mycobacterium tuberculosis; assay: Antimycobacterial activity against Mycobacterium tuberculosis H37Rv ATCC 27294 assessed as reduction in bacterial growth incubated for […] by broth microdilution assay; format: functional
[4] = Cytotoxicity against African green monkey vero cells assessed as reduction in cell viability measured after 72 hrs by MTT assay; format: cell-based; settings: chlorocebus sabaeus
How it was run: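 Vero cells seeded at ~10³ cells/well and grown 24 h at 37 °C, 5% CO₂, then exposed to compound (100 to 5 mg/l) for 72 h. MTT was added […] for 4 h and formazan dissolved in DMSO. CC50 is the lowest concentration giving 50% viability reduction. Doxorubicin was the positive control, run in triplicate.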

[5] = tested on: Mycolicibacterium fortuitum; assay: Antimycobacterial activity against Mycobacterium fortuitum ATCC 6841 assessed as visible growth inhibition incubated for 16 to 18 hrs; format: functional, organism-based; settings: time 16-18 hrs
Mycobacteroides chelonae = assay: Antimycobacterial activity against Mycobacterium chelonae ATCC 35752 assessed as visible growth inhibition incubated for 16 to 18 hrs; format: functional, organism-based; settings: time 16-18 hrs
[6] = tested on: Mycobacteroides abscessus; assay: Antimycobacterial activity against Mycobacterium abscessus ATCC 19977 assessed as visible growth inhibition incubated for 16 to 18 hrs; format: functional, organism-based; settings: time 16-18 hrs
[7] = tested on: Mycobacterium tuberculosis; assay: Antimycobacterial activity against Mycobacterium tuberculosis H37Rv assessed as reduction in CFU at 10 times MIC concentration measured up to 6 days by time kill assay; format: functional, organism-based; settings: time day <=6
How it was run: (§1)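 Time-kill: H37Rv at ~10⁵ CFU/mL in 96-well plates with compound at 1x or 10x MIC, 37 °C for 6 days. At time-points, samples were serially two-fold diluted in normal saline and plated on 7H11 agar with OADC. Colonies were counted after […] at 37 °C, and CFU/mL was plotted against time with and without compound.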

[8] = tested on: Mycobacterium tuberculosis; assay: Antimycobacterial activity against Mycobacterium tuberculosis H37Ra; format: functional
[9] = tested on: Mycobacterium tuberculosis; assay: Antimycobacterial activity against Mycobacterium tuberculosis H37Rv assessed as reduction in CFU at MIC concentration measured up to 6 days by time kill assay; format: functional, organism-based; settings: time day <=6; how it was run: as §1

Row | Structure (SMILES) | selectivity ratio [1] | MIC [2] [µg/mL] | MIC [3] [µg/mL] | CC50 at 72 h [4] [µg/mL] | Activity [5] | Activity (Mycobacteroides chelonae) | Activity [6] | Activity [7] | MIC [8] [µg/mL] | Activity [9]
1 | COC(=O)c1cc(-c2cccc(NC(=O)c3ccc(/C=C/C(=O)c4ccc(N5CCOCC5)cc4)cc3)c2)on1 | > 40 | 0.5 (≈ 0.93 µM) | 5 (≈ 9.3 µM) | > 20 | inactive | inactive | inactive |  |  | 
2 | COC(=O)c1cc(-c2cccc(NC(=O)c3ccc(/C=C/C(=O)c4ccc(F)cc4F)cc3)c2)on1 | > 333 | 0.12 (≈ 0.246 µM) | 0.12 (≈ 0.246 µM) | > 40 | inactive | inactive | inactive |  |  | 
3 | CCOC(=O)c1cc(-c2cccc(NC(=O)c3ccc(/C=C/C(=O)c4ccc(Cl)cc4)cc3)c2)on1 | > 160 | 0.5 (≈ 0.998 µM) | 0.5 (≈ 0.998 µM) | > 80 | inactive | inactive | inactive |  |  | 
4 | COC(=O)c1cc(-c2ccc(NC(=O)c3ccc(/C=C/C(=O)c4ccc(Cl)cc4)cc3)cc2)on1 | > 1330 | 0.06 (≈ 0.123 µM) | 0.06 (≈ 0.123 µM) | > 80 | inactive | inactive | inactive |  |  | 
5 | COC(=O)c1cc(-c2cccc(NC(=O)c3ccc(/C=C/C(=O)c4ccc(C)cc4)cc3)c2)on1 | > 160 | 0.5 (≈ 1.07 µM) | 5 (≈ 10.7 µM) | > 80 | inactive | inactive | inactive |  |  | 
6 | COC(=O)c1cc(-c2cccc(NC(=O)c3ccc(/C=C/C(=O)c4ccc(Cl)cc4Cl)cc3)c2)on1 | > 80 | 0.5 (≈ 0.959 µM) | 0.5 (≈ 0.959 µM) | > 40 | inactive | inactive | inactive |  |  | 
7 | COC(=O)c1cc(-c2cccc(NC(=O)c3ccc(/C=C/C(=O)c4cccc(Cl)c4)cc3)c2)on1 | > 10 | 0.25 (≈ 0.513 µM) | 0.25 (≈ 0.513 µM) | > 2.5 | inactive | inactive | inactive |  |  | 
8 | CCCOc1ccc(C(=O)/C=C/c2ccc(C(=O)Nc3cccc(-c4cc(C(=O)OC)no4)c3)cc2)cc1 | > 320 | 0.12 (≈ 0.235 µM) | 0.12 (≈ 0.235 µM) | > 40 | inactive | inactive | inactive | Active |  | 
9 | COc1cc(/C=C/c2cc(/C=C/c3ccc(OC)c(OC)c3)no2)ccc1O |  |  |  |  |  |  |  |  | 0.09 (≈ 0.237 µM) | 
10 | COC(=O)c1cc(-c2cccc(NC(=O)c3ccc(/C=C/C(=O)c4ccc(Cl)cc4)cc3)c2)on1 | > 416 | 0.12 (≈ 0.246 µM) | 0.12 (≈ 0.246 µM) | > 50 | inactive | inactive | inactive |  |  | 
11 | COC(=O)c1cc(-c2cccc(NC(=O)c3ccc(/C=C/C(=O)c4ccccc4C)cc3)c2)on1 | > 100 | 0.25 (≈ 0.536 µM) | 0.25 (≈ 0.536 µM) | > 25 | inactive | inactive | inactive |  |  | 
12 | COC(=O)c1cc(-c2cccc(NC(=O)c3ccc(/C=C/C(=O)c4ccc(CC(C)C)cc4)cc3)c2)on1 | > 84 | 0.12 (≈ 0.236 µM) | 0.12 (≈ 0.236 µM) | > 10 | inactive | inactive | inactive |  |  | 
13 | COC(=O)c1cc(-c2cccc(NC(=O)c3ccc(/C=C/C(=O)c4ccc(OC)cc4OC)cc3)c2)on1 | > 200 | 0.25 (≈ 0.488 µM) | 0.25 (≈ 0.488 µM) | > 50 | inactive | inactive | inactive |  |  | 
14 | CC[C@@H](CO)NCCN[C@@H](CC)CO [ETHAMBUTOL] |  | 1 (≈ 4.89 µM) | 1 (≈ 4.89 µM) |  |  |  |  |  |  | 
15 | CCOC(=O)c1cc(/C=C/c2c(Cl)cncc2Cl)on1 |  | 0.18 (≈ 0.575 µM) | 0.5 (≈ 1.6 µM) |  |  |  |  |  |  | 
16 | COC(=O)c1cc(-c2cccc(NC(=O)c3ccc(/C=C/C(=O)c4ccccc4Cl)cc3)c2)on1 | > 100 | 0.25 (≈ 0.513 µM) | 0.25 (≈ 0.513 µM) | > 25 | inactive | inactive | inactive |  |  | 
17 | CCOc1ccc(C(=O)/C=C/c2ccc(C(=O)Nc3cccc(-c4cc(C(=O)OC)no4)c3)cc2)cc1 | > 160 | 0.25 (≈ 0.504 µM) | 0.25 (≈ 0.504 µM) | > 40 | inactive | inactive | inactive | Active |  | Active
